# Results as given in ChEMBL document CHEMBL1926642, “Relevance of the C-5 position to schweinfurthin induced cytotoxicity” (2011).
# Columns and labels:
# Type in all cases: functional
# CCRF-CEM = test: Growth inhibition of human CCRF-CEM cells after 48 hrs by sulforhodamine B assay
# HL-60(TB) = test: Growth inhibition of human HL-60(TB) cells after 48 hrs by sulforhodamine B assay; conditions: HL-60, 48 h
# Procedure, shortened: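 Run in the NCI 60 cell-line screen as the full 5-dose assay that follows initial single-dose testing; GI50 is read from the dose series.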
# K562 = test: Growth inhibition of human K562 cells after 48 hrs by sulforhodamine B assay; conditions: K562, 48 h
# MOLT-4 = test: Growth inhibition of human MOLT4 cells after 48 hrs by sulforhodamine B assay; conditions: MOLT-4, 48 h
# RPMI-8226 = test: Growth inhibition of human RPMI8226 cells after 48 hrs by sulforhodamine B assay; conditions: RPMI-8226, 48 h
# EKVX = test: Growth inhibition of human EKVX cells after 48 hrs by sulforhodamine B assay
# HOP-62 = test: Growth inhibition of human HOP62 cells after 48 hrs by sulforhodamine B assay; conditions: HOP-62, 48 h
# NCI-H226 = test: Growth inhibition of human NCI-H226 cells after 48 hrs by sulforhodamine B assay; conditions: NCI-H226, 48 h
# NCI-H23 = test: Growth inhibition of human NCI-H23 cells after 48 hrs by sulforhodamine B assay; conditions: NCI-H23, 48 h
# NCI-H322M = test: Growth inhibition of human NCI-H322M cells after 48 hrs by sulforhodamine B assay
# NCI-H460 = test: Growth inhibition of human NCI-H460 cells after 48 hrs by sulforhodamine B assay; conditions: NCI-H460, 48 h
# HCC 2998 = test: Growth inhibition of human HCC2998 cells after 48 hrs by sulforhodamine B assay; conditions: HCC 2998, 48 h
# HCT-116 = test: Growth inhibition of human HCT116 cells after 48 hrs by sulforhodamine B assay; conditions: HCT-116, 48 h
# HCT-15 = test: Growth inhibition of human HCT15 cells after 48 hrs by sulforhodamine B assay; conditions: HCT-15, 48 h
# KM12 = test: Growth inhibition of human KM12 cells after 48 hrs by sulforhodamine B assay; conditions: KM12, 48 h
# SF-295 = test: Growth inhibition of human SF295 cells after 48 hrs by sulforhodamine B assay; conditions: SF-295, 48 h
# U-251 = test: Growth inhibition of human U251 cells after 48 hrs by sulforhodamine B assay; conditions: U-251, 48 h
# SK-MEL-2 = test: Growth inhibition of human SK-MEL-2 cells after 48 hrs by sulforhodamine B assay; conditions: SK-MEL-2, 48 h
# SK-MEL-5 = test: Growth inhibition of human SK-MEL-5 cells after 48 hrs by sulforhodamine B assay; conditions: SK-MEL-5, 48 h
# IGROV-1 = test: Growth inhibition of human IGROV1 cells after 48 hrs by sulforhodamine B assay; conditions: IGROV-1, 48 h
# OVCAR-3 = test: Growth inhibition of human OVCAR3 cells after 48 hrs by sulforhodamine B assay; conditions: OVCAR-3, 48 h
# OVCAR-4 = test: Growth inhibition of human OVCAR4 cells after 48 hrs by sulforhodamine B assay; conditions: OVCAR-4, 48 h
# OVCAR-5 = test: Growth inhibition of human OVCAR5 cells after 48 hrs by sulforhodamine B assay; conditions: OVCAR-5, 48 h
# OVCAR-8 = test: Growth inhibition of human OVCAR8 cells after 48 hrs by sulforhodamine B assay; conditions: OVCAR-8, 48 h
# SK-OV-3 = test: Growth inhibition of human SKOV3 cells after 48 hrs by sulforhodamine B assay; conditions: SK-OV-3, 48 h
# CAKI-1 = test: Growth inhibition of human Caki1 cells after 48 hrs by sulforhodamine B assay; conditions: CAKI-1, 48 h
# SN12C = test: Growth inhibition of human SN12C cells after 48 hrs by sulforhodamine B assay
# TK-10 = test: Growth inhibition of human TK10 cells after 48 hrs by sulforhodamine B assay; conditions: TK-10, 48 h
# UO-31 = test: Growth inhibition of human UO31 cells after 48 hrs by sulforhodamine B assay; conditions: UO-31, 48 h
# MDA-MB-231 = test: Growth inhibition of human MDA-MB-231/ATCC cells after 48 hrs by sulforhodamine B assay; conditions: MDA-MB-231, 48 h
# [1] = Growth inhibition of human Hs 578T cells after 48 hrs by sulforhodamine B assay
# T47D = test: Growth inhibition of human T47D cells after 48 hrs by sulforhodamine B assay
# [2] = read-out: pLC50 (the source's name) (converted)
smiles,measurement,setting,value
COc1cc(/C=C/c2cc(F)c3c(c2)C[C@@H]2C(C)(C)[C@H](O)CC[C@@]2(C)O3)cc(O)c1C/C=C(\C)CCC=C(C)C,GI50,CCRF-CEM,1.86 µM
same,LC50,CCRF-CEM,> 100 µM
same,TGI,CCRF-CEM; read-out: pTGI (converted),4.37 µM
same,GI50,HL-60(TB),1.82 µM
same,CC50,HL-60(TB); [2],> 100 µM
same,TGI,HL-60(TB); read-out: pTGI (converted),5.5 µM
same,GI50,K562,2.4 µM
same,LC50,K562,> 100 µM
same,GI50,MOLT-4,2.04 µM
same,LC50,MOLT-4,> 100 µM
same,TGI,MOLT-4; read-out: pTGI (converted),6.46 µM
same,GI50,RPMI-8226,2.04 µM
same,LC50,RPMI-8226,> 100 µM
same,TGI,RPMI-8226; read-out: pTGI (converted),4.79 µM
same,GI50,EKVX,11.7 µM
same,LC50 (50% lethal concentration),EKVX,91.2 µM
same,TGI,EKVX; read-out: pTGI (converted),33.1 µM
same,GI50,HOP-62,7.41 µM
same,LC50,HOP-62,44.7 µM
same,TGI,HOP-62; read-out: pTGI (converted),20 µM
same,GI50,NCI-H226,18.6 µM
same,LC50,NCI-H226,> 100 µM
same,TGI,NCI-H226; read-out: pTGI (converted),45.7 µM
same,GI50,NCI-H23,2.09 µM
same,LC50,NCI-H23,20.9 µM
same,TGI,NCI-H23; read-out: pTGI (converted),5.25 µM
same,GI50,NCI-H322M,34.7 µM
same,LC50,NCI-H322M,> 100 µM
same,TGI,NCI-H322M; read-out: pTGI (converted),> 100 µM
same,GI50,NCI-H460,1.86 µM
same,LC50 (concentration killing 50% of cells),NCI-H460,6.76 µM
same,TGI,NCI-H460; read-out: pTGI (converted),3.55 µM
same,GI50,HCC 2998,12.9 µM
same,LC50,HCC 2998,56.2 µM
same,TGI,HCC 2998; read-out: pTGI (converted),26.9 µM
same,GI50,HCT-116,2.45 µM
same,LC50,HCT-116,20.4 µM
same,TGI,HCT-116; read-out: pTGI (converted),6.03 µM
same,GI50,HCT-15,12.3 µM
same,LC50,HCT-15,66.1 µM
same,TGI,HCT-15; read-out: pTGI (converted),28.8 µM
same,GI50,KM12,1.91 µM
same,LC50,KM12,8.32 µM
same,TGI,KM12; read-out: pTGI (converted),3.98 µM
same,LC50,SF-295,69.2 µM
same,GI50,SF-295; read-out: GI50,5.01 µM
same,GI50,SF-295; read-out: pGI50 (converted),5.01 µM
same,TGI,SF-295; read-out: pTGI (converted),21.4 µM
same,GI50,U-251,2.04 µM
same,LC50,U-251,15.8 µM
same,TGI,U-251; read-out: pTGI (converted),5.01 µM
same,GI50,SK-MEL-2,15.5 µM
same,LC50,SK-MEL-2,75.9 µM
same,TGI,SK-MEL-2; read-out: pTGI (converted),33.9 µM
same,GI50,SK-MEL-5,7.08 µM
same,LC50,SK-MEL-5,44.7 µM
same,TGI,SK-MEL-5; read-out: pTGI (converted),20 µM
same,GI50,IGROV-1,2.95 µM
same,LC50,IGROV-1,53.7 µM
same,TGI,IGROV-1; read-out: pTGI (converted),7.94 µM
same,GI50,OVCAR-3,12 µM
same,LC50,OVCAR-3,58.9 µM
same,TGI,OVCAR-3; read-out: pTGI (converted),26.9 µM
same,GI50,OVCAR-4,12.6 µM
same,LC50,OVCAR-4,> 100 µM
same,TGI,OVCAR-4; read-out: pTGI (converted),37.2 µM
same,GI50,OVCAR-5,19.1 µM
same,LC50,OVCAR-5,> 100 µM
same,TGI,OVCAR-5; read-out: pTGI (converted),70.8 µM
same,GI50,OVCAR-8,4.37 µM
same,LC50,OVCAR-8,50.1 µM
same,TGI,OVCAR-8; read-out: pTGI (converted),16.2 µM
same,GI50,SK-OV-3,17 µM
same,LC50,SK-OV-3,57.5 µM
same,TGI,SK-OV-3; read-out: pTGI (converted),30.9 µM
same,GI50,CAKI-1,10.2 µM
same,LC50,CAKI-1,53.7 µM
same,TGI,CAKI-1; read-out: pTGI (converted),23.4 µM
same,GI50,SN12C,14.5 µM
same,LC50,SN12C,> 100 µM
same,TGI,SN12C; read-out: pTGI (converted),39.8 µM
same,GI50,TK-10,15.8 µM
same,LC50,TK-10,67.6 µM
same,TGI,TK-10; read-out: pTGI (converted),32.4 µM
same,GI50,UO-31,2.51 µM
same,LC50,UO-31,27.5 µM
same,TGI,UO-31; read-out: pTGI (converted),6.46 µM
same,GI50,MDA-MB-231,6.61 µM
same,CC50,MDA-MB-231; [2],97.7 µM
same,TGI,MDA-MB-231; read-out: pTGI (converted),26.9 µM
same,GI50,[1],8.71 µM
same,CC50,[1]; [2],> 100 µM
same,TGI,[1]; read-out: pTGI (converted),> 100 µM
same,GI50,T47D,12.3 µM
same,LC50,T47D,77.6 µM
same,TGI,T47D; read-out: pTGI (converted),30.9 µM
